pIC50: −log10 of the molar value. Calls of active or inactive are those of the source. The rule behind the calls is not given here.
Legend:
[1] = Inhibition of Dengue virus recombinant […] RNA dependent RNA polymerase using […] by SPA
In short: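 Purified recombinant dengue 2 NS5 polymerase at 50 nM, preincubated 1 h at room temperature with compound over a range of concentrations and annealed poly(C)/biotin-oligo G template. Buffer: 50 mM Tris-HCl pH 7.0, 10 mM KCl, 2 mM MgCl2, 2 mM MnCl2, 1 mM β-mercaptoethanol, 0.05% CHAPS. Stopped with EDTA and streptavidin SPA beads, then scintillation counting. Duplicates, average of at least two experiments.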

DNA polymerase beta = DNA polymerase beta (Homo sapiens, UniProt P06746); experiment: Inhibition of human DNA polymerase beta
[2] = target: T1, DNA polymerase alpha catalytic subunit (Homo sapiens, UniProt P09884); experiment: Inhibition of human DNA polymerase alpha
T1 sequence (P09884 whole entry): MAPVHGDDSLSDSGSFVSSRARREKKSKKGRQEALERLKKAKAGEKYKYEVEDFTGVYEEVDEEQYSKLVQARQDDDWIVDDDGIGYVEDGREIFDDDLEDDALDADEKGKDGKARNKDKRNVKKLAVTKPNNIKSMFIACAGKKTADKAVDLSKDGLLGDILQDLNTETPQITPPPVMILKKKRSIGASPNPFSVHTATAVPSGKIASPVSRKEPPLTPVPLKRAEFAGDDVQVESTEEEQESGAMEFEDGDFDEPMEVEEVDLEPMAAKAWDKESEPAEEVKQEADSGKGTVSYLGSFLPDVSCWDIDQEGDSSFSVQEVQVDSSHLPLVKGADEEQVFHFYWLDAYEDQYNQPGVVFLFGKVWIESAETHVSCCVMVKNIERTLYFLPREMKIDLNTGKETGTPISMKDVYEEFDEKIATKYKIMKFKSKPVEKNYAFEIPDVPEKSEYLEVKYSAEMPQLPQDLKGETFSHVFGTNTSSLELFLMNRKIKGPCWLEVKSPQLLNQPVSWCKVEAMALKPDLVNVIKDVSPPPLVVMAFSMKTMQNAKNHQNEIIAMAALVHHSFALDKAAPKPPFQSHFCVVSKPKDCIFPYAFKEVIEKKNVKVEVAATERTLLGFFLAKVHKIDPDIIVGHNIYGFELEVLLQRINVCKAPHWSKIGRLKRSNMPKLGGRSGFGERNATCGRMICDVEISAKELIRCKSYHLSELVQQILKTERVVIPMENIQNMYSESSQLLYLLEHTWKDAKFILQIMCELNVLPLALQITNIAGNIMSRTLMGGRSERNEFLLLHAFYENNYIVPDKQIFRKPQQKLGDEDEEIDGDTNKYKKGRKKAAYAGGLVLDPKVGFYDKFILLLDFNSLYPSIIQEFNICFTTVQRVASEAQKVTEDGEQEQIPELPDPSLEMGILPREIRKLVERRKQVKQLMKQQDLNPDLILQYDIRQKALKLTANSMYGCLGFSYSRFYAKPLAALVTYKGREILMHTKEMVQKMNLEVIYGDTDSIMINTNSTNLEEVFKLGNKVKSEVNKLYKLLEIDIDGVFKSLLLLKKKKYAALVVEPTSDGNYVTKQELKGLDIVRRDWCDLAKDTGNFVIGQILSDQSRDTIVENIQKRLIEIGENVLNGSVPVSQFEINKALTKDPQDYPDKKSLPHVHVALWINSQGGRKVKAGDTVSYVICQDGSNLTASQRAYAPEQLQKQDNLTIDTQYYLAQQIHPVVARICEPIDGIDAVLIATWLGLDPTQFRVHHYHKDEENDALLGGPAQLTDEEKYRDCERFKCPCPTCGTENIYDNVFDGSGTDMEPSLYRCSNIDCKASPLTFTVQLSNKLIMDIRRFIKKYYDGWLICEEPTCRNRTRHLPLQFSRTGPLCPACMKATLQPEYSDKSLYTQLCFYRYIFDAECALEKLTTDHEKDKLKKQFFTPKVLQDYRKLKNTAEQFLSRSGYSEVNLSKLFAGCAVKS

[3] = Inhibition of HCV RNA dependent RNA polymerase; set-up: species or system Hepacivirus hominis
Dengue virus = experiment: Irreversible inhibition of Dengue virus recombinant […] RNA dependent RNA polymerase under ultraviolet light irradiation

Row | SMILES | pIC50 [1] | also measured
1 | NC(=O)c1ccccc1NS(=O)(=O)c1cccc(-c2cnn(Cc3ccccc3)c2)c1 | < 4.70 | –
2 | O=C(O)c1c(Cl)cccc1NS(=O)(=O)c1cccc(-c2cnn(Cc3ccccc3)c2)c1 | < 4.70 | –
3 | COc1cc(NS(=O)(=O)c2cccc(-c3cnn(Cc4ccccc4)c3)c2)c(C(=O)O)cc1OC | < 4.70 | –
4 | O=C(O)c1ccc(NS(=O)(=O)c2cccc(-c3cnn(Cc4ccccc4)c3)c2)cc1 | < 4.70 | –
5 | Cn1cc(-c2cccc(S(=O)(=O)Nc3ccccc3C(=O)O)c2)cn1 | < 4.70 | –
6 | CC(C)Cn1cc(-c2cccc(S(=O)(=O)Nc3ccccc3C(=O)O)c2)cn1 | < 4.70 | –
7 | O=S(=O)(Nc1ccccc1)c1cccc(-c2cnn(Cc3ccccc3)c2)c1 | < 4.70 | –
8 | COC(=O)c1ccccc1NS(=O)(=O)c1cccc(-c2cnn(Cc3ccccc3)c2)c1 | < 4.70 | –
9 | O=C(O)c1ccccc1NS(=O)(=O)c1cccc(-c2cn[nH]c2)c1 | < 4.70 | –

More lines, main results first:

Row | pIC50 [1] | SMILES | also measured
10 | < 4.70 | O=C(O)c1ccccc1NS(=O)(=O)c1cccc(-c2cnn(CCN3CCOCC3)c2)c1 | –
11 | 4.74 | O=C(O)c1cccc(Cl)c1NS(=O)(=O)c1cccc(-c2cnn(Cc3ccccc3)c2)c1 | –
12 | 5.17 | CC(C)CCn1cc(-c2cccc(S(=O)(=O)Nc3ccccc3C(=O)O)c2)cn1 | –
13 | 6.11 | O=C(O)c1ccc(Cl)cc1NS(=O)(=O)c1cccc(-c2cnn(Cc3ccccc3)c2)c1 | –
14 | 6.15 | O=C(O)c1ccccc1NS(=O)(=O)c1cccc(-c2cnn(Cc3ccccc3)c2)c1 | pIC50 (DNA polymerase beta): < 4.70; pIC50 [2]: < 4.70; pIC50 [3]: < 4.70
15 | < 4.70 | O=C(O)c1cccc(NS(=O)(=O)c2cccc(-c3cnn(Cc4ccccc4)c3)c2)c1 | –
16 | 5.14 | CC1=NN(c2cccc(S(=O)(=O)Nc3ccccc3C(=O)O)c2)C(=O)C1 | –
17 | 5.00 | COc1ccc(C(=O)O)c(NS(=O)(=O)c2cccc(-c3cnn(Cc4ccccc4)c3)c2)c1 | –
18 | 5.59 | O=C(O)c1cc(Cl)ccc1NS(=O)(=O)c1cccc(-c2cnn(Cc3ccccc3)c2)c1 | –
19 | 5.82 | O=C(Nc1cccc(Cn2cc(-c3cccc(S(=O)(=O)Nc4ccccc4C(=O)O)c3)cn2)c1)c1ccc(C(=O)c2ccccc2)cc1 | Activity (Dengue virus): Active
20 | 6.43 | O=C(O)c1ccccc1NS(=O)(=O)c1cccc(-c2cnn(Cc3ccc4ccccc4c3)c2)c1 | –
21 | 6.59 | O=C(O)c1ccc(F)cc1NS(=O)(=O)c1cccc(-c2cnn(Cc3ccc4ccccc4c3)c2)c1 | pIC50 (DNA polymerase beta): < 4.70; pIC50 [2]: < 4.70; pIC50 [3]: < 4.70
22 | 6.43 | O=C(O)c1ccc(F)cc1NS(=O)(=O)c1cccc(-c2cnn(Cc3ccccc3)c2)c1 | pIC50 (DNA polymerase beta): < 4.70; pIC50 [2]: < 4.70; pIC50 [3]: < 4.70

Source: ChEMBL document CHEMBL1154753, “N-sulfonylanthranilic acid derivatives as allosteric inhibitors of dengue viral RNA-dependent RNA polymerase” (J Med Chem, 2009)
